From ChEMBL document CHEMBL2046404, “Design, synthesis, and structure-activity correlations of novel dibenzo[b,d]furan, dibenzo[b,d]thiophene, and N-methylcarbazole clubbed 1,2,3-triazoles as potent inhibitors of Mycobacterium tuberculosis” (J Med Chem, 2012)
Values after ≈ are worked out from the molar mass of the structure shown.

Experiments:
[1] = test system: Mycobacterium tuberculosis; experiment: Antitubercular activity against Mycobacterium tuberculosis H37Rv ATCC 27294 after 28 days by agar dilution method; assay type: functional; settings: H37Rv ATCC 27294, 672 h
Method in brief: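 Twofold serial dilutions incorporated into Middlebrook 7H11 agar with OADC, final 25–0.78 μg/mL. Inoculum from fresh 7H11/OADC slants, 1 mg/mL wet weight in 0.05% Tween 80 saline diluted 10⁻² (~10⁷ cfu/mL); 5 μL spotted per tube.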

HeLa = experiment: Cytotoxicity against human HeLa cells after 48 hrs after MTT assay; assay type: cell-based
Method in brief: (§1)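 Cells grown in DMEM with 10% FBS, 37 °C, 5% CO₂. Seeded in 96-well plates and preincubated 24 h before compound, tested at 1, 10, 100, 1000 μM in triplicate wells, 48 h continuous exposure. MTT (10 μL of 5%) added for 60 min, stain eluted with DMSO, absorbance read at 560 nm. IC50 from dose–response curves versus control; mean ± SD of three experiments.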

A549 = experiment: Cytotoxicity against human A549 cells after 48 hrs after MTT assay; assay type: cell-based; settings: A549, 48 h; method in brief: as §1
SK-N-SH = experiment: Cytotoxicity against human SK-N-SH cells after 48 hrs after MTT assay; assay type: cell-based; method in brief: as §1
DU-145 = experiment: Cytotoxicity against human DU145 cells after 48 hrs after MTT assay; assay type: cell-based; settings: DU-145, 48 h
Method in brief: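 Cells kept in MEM with nonessential amino acids, 1 mM sodium pyruvate, bovine insulin, 10% FBS. Seeded in 96-well plates and preincubated 24 h, then exposed 48 h to 1, 10, 100, 1000 μM in triplicate wells. MTT (10 μL of 5%) for 60 min, DMSO elution, absorbance read at 560 nm. IC50 versus control absorbance; mean ± SD of three experiments.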

[2] = Selectivity index ratio of IC50 for human SK-N-SH cells to MIC for Mycobacterium tuberculosis H37Rv ATCC 27294; assay type: functional
[3] = Selectivity index ratio of IC50 for human A549 cells to MIC for Mycobacterium tuberculosis H37Rv ATCC 27294; assay type: functional
[4] = test system: Mycobacterium tuberculosis; experiment: Ratio of pyrazinamide MIC to compound MIC against Mycobacterium tuberculosis H37Rv ATCC 27294; assay type: functional
[5] = Selectivity index ratio of IC50 for human HeLa cells to MIC for Mycobacterium tuberculosis H37Rv ATCC 27294; assay type: functional
[6] = Selectivity index ratio of IC50 for human DU145 cells to MIC for Mycobacterium tuberculosis H37Rv ATCC 27294; assay type: functional, DU-145
[7] = test system: Mycobacterium tuberculosis; experiment: Ratio of ethambutol MIC to compound MIC against Mycobacterium tuberculosis H37Rv ATCC 27294; assay type: functional

**Q.** For CC(c1ccc2c(c1)c1ccccc1n2C)n1cc(-c2ccccc2)nn1 (stereo unspecified), which MIC [1] is on record?
**A.** 71 µM (≈ 25 µg/mL)

**Q.** With CCCc1cn(C(C)c2ccc3c(c2)c2ccccc2n3C)nn1 (stereo unspecified) as the molecule, how does the MIC [1] read?
**A.** 78 µM (≈ 24.8 µg/mL)

**Q.** For CCCCc1cn(C(C)c2ccc3c(c2)c2ccccc2n3C)nn1 (stereo unspecified), which MIC [1] is on record?
**A.** 75.3 µM (≈ 25 µg/mL)

**Q.** Which MIC [1] does the source give for CCCCCCc1cn(C(C)c2ccc3c(c2)c2ccccc2n3C)nn1 (stereo unspecified) here?
**A.** 70 µM (≈ 25.2 µg/mL)

**Q.** Which MIC [1] does the source give for CC(c1ccc2c(c1)c1ccccc1n2C)n1cc(CO)nn1 (stereo unspecified) here?
**A.** 81.7 µM (≈ 25 µg/mL)

**Q.** For CC(c1ccc2c(c1)c1ccccc1n2C)n1cc(COCc2ccccc2)nn1 (stereo unspecified), which MIC [1] is on record?
**A.** 63.1 µM (≈ 25 µg/mL)

**Q.** With CC(c1ccc2c(c1)c1ccccc1n2C)n1cc(-c2ccccc2[N+](=O)[O-])nn1 (stereo unspecified) as the molecule, how does the MIC [1] read?
**A.** 31.5 µM (≈ 12.5 µg/mL)

**Q.** Which MIC [1] does the source give for CC(c1ccc2c(c1)c1ccccc1n2C)n1cc(-c2ccc(C(C)(C)C)cc2)nn1 (stereo unspecified) here?
**A.** 30.6 µM (≈ 12.5 µg/mL)

**Q.** With CC(c1ccc2oc3ccccc3c2c1)n1cc(-c2ccccc2)nn1 (stereo unspecified) as the molecule, how does the MIC [1] read?
**A.** 18.4 µM (≈ 6.24 µg/mL)

**Q.** With CCCc1cn(C(C)c2ccc3oc4ccccc4c3c2)nn1 (stereo unspecified) as the molecule, how does the MIC [1] read?
**A.** 41 µM (≈ 12.5 µg/mL)

**Q.** For CCCCc1cn(C(C)c2ccc3oc4ccccc4c3c2)nn1 (stereo unspecified), which MIC [1] is on record?
**A.** 39.2 µM (≈ 12.5 µg/mL)

**Q.** With CCCCCCc1cn(C(C)c2ccc3oc4ccccc4c3c2)nn1 (stereo unspecified) as the molecule, how does the MIC [1] read?
**A.** 18 µM (≈ 6.25 µg/mL)

**Q.** Which MIC [1] does the source give for CC(c1ccc2oc3ccccc3c2c1)n1cc(CO)nn1 (stereo unspecified) here?
**A.** 85.3 µM (≈ 25 µg/mL)

**Q.** With CC(c1ccc2oc3ccccc3c2c1)n1cc(COCc2ccccc2)nn1 (stereo unspecified) as the molecule, how does the MIC [1] read?
**A.** 65.2 µM (≈ 25 µg/mL)

**Q.** Which MIC [1] does the source give for CC(c1ccc2oc3ccccc3c2c1)n1cc(-c2ccccc2[N+](=O)[O-])nn1 (stereo unspecified) here?
**A.** 16.3 µM (≈ 6.27 µg/mL)

**Q.** For CC(c1ccc2oc3ccccc3c2c1)n1cc(-c2ccc(C(C)(C)C)cc2)nn1 (stereo unspecified), which MIC [1] is on record?
**A.** 15.8 µM (≈ 6.25 µg/mL)

**Q.** Which results are given for CC(c1ccc2sc3ccccc3c2c1)n1cc(-c2ccccc2)nn1 (stereo unspecified)?
**A.** IC50 (HeLa): 329 µM; IC50 (A549): 444 µM; IC50 (SK-N-SH): 291 µM; IC50 (DU-145): 90 µM; MIC [1]: 4.4 µM (≈ 1.56 µg/mL)

**Q.** Which results are given for CCCc1cn(C(C)c2ccc3sc4ccccc4c3c2)nn1 (stereo unspecified)?
**A.** IC50 (HeLa): 87 µM; IC50 (A549): 68 µM; IC50 (SK-N-SH): 93 µM; IC50 (DU-145): 96 µM; MIC [1]: 9.75 µM (≈ 3.13 µg/mL)

**Q.** What does the source list for CCCCc1cn(C(C)c2ccc3sc4ccccc4c3c2)nn1 (stereo unspecified)?
**A.** IC50 (HeLa): 62 µM; IC50 (A549): 80 µM; IC50 (SK-N-SH): 101 µM; IC50 (DU-145): 107 µM; MIC [1]: 4.66 µM (≈ 1.56 µg/mL)

**Q.** For CCCCCCc1cn(C(C)c2ccc3sc4ccccc4c3c2)nn1 (stereo unspecified), which MIC [1] is on record?
**A.** 4.3 µM (≈ 1.56 µg/mL)

**Q.** With CC(c1ccc2sc3ccccc3c2c1)n1cc(CO)nn1 (stereo unspecified) as the molecule, how does the MIC [1] read?
**A.** 20.2 µM (≈ 6.25 µg/mL)

**Q.** What does the source list for CC(c1ccc2sc3ccccc3c2c1)n1cc(COCc2ccccc2)nn1 (stereo unspecified)?
**A.** IC50 (HeLa): 438 µM; IC50 (A549): 189 µM; IC50 (SK-N-SH): 103 µM; IC50 (DU-145): 225 µM; MIC [1]: 7.84 µM (≈ 3.13 µg/mL)

**Q.** Which IC50 (HeLa) does the source give for CC(c1ccc2sc3ccccc3c2c1)n1cc(-c2ccccc2[N+](=O)[O-])nn1 (stereo unspecified) here?
**A.** 136 µM

**Q.** What about the IC50 (A549) of the same molecule?
**A.** 190 µM

**Q.** And the IC50 (SK-N-SH)?
**A.** 386 µM

**Q.** And the IC50 (DU-145)?
**A.** 126 µM

**Q.** And the MIC [1]?
**A.** 3.9 µM (≈ 1.56 µg/mL)

**Q.** Which results are given for CC(c1ccc2sc3ccccc3c2c1)n1cc(-c2ccc(C(C)(C)C)cc2)nn1 (stereo unspecified)?
**A.** Ratio [2]: 55; IC50 (HeLa): 191 µM; Ratio [3]: 55; Ratio [4]: 26; IC50 (A549): 482 µM; IC50 (SK-N-SH): 260 µM; Ratio [5]: 55; Ratio [6]: 55; IC50 (DU-145): 105 µM; Ratio [7]: 4; MIC [1]: 1.89 µM (≈ 0.778 µg/mL)

**Q.** For Cc1ccc(-c2cn(C(C)c3ccc4sc5ccccc5c4c3)nn2)cc1 (stereo unspecified), which IC50 (HeLa) is on record?
**A.** 164 µM

**Q.** What about the IC50 (A549) of the same molecule?
**A.** 108 µM

**Q.** What about the IC50 (SK-N-SH) of the same molecule?
**A.** 32 µM

**Q.** What about the IC50 (DU-145) of the same molecule?
**A.** 174 µM

**Q.** And the MIC [1]?
**A.** 8.48 µM (≈ 3.13 µg/mL)

**Q.** For CC(c1ccc2sc3ccccc3c2c1)n1cc(CCc2ccccc2)nn1 (stereo unspecified), which IC50 (HeLa) is on record?
**A.** 79 µM

**Q.** What about the IC50 (A549) of the same molecule?
**A.** 78 µM

**Q.** What about the IC50 (DU-145) of the same molecule?
**A.** 100 µM

**Q.** And the MIC [1]?
**A.** 8.17 µM (≈ 3.13 µg/mL)

**Q.** With CC(c1ccc2sc3ccccc3c2c1)n1cc(-c2ccc([N+](=O)[O-])cc2)nn1 (stereo unspecified) as the molecule, how does the IC50 (HeLa) read?
**A.** 210 µM

**Q.** What about the IC50 (A549) of the same molecule?
**A.** 852 µM

**Q.** And the IC50 (SK-N-SH)?
**A.** 30 µM

**Q.** And the IC50 (DU-145)?
**A.** 138 µM

**Q.** What about the MIC [1] of the same molecule?
**A.** 3.9 µM (≈ 1.56 µg/mL)

**Q.** With CC(c1ccc2sc3ccccc3c2c1)n1cc(-c2ccsc2)nn1 (stereo unspecified) as the molecule, how does the MIC [1] read?
**A.** 34.6 µM (≈ 12.5 µg/mL)

**Q.** For COc1ccc2cc(-c3cn(C(C)c4ccc5sc6ccccc6c5c4)nn3)ccc2c1 (stereo unspecified), which MIC [1] is on record?
**A.** 28.7 µM (≈ 12.5 µg/mL)

**Q.** With CC(c1ccc2sc3ccccc3c2c1)n1cc(-c2cc3ccccc3c3ccccc23)nn1 (stereo unspecified) as the molecule, how does the MIC [1] read?
**A.** 54.9 µM (≈ 25 µg/mL)

**Q.** Which MIC [1] does the source give for CC(c1ccc2sc3ccccc3c2c1)n1cc(-c2ccc(-c3ccccc3)cc2)nn1 (stereo unspecified) here?
**A.** 14.5 µM (≈ 6.26 µg/mL)

**Q.** With CC(c1ccc2sc3ccccc3c2c1)n1cc(-c2ccc(Cl)cc2Cl)nn1 (stereo unspecified) as the molecule, how does the IC50 (HeLa) read?
**A.** 162 µM

**Q.** And the IC50 (A549)?
**A.** 400 µM

**Q.** What about the IC50 (SK-N-SH) of the same molecule?
**A.** 477 µM

**Q.** And the IC50 (DU-145)?
**A.** 150 µM

**Q.** And the MIC [1]?
**A.** 3.68 µM (≈ 1.56 µg/mL)

**Q.** Which results are given for CC(c1ccc2sc3ccccc3c2c1)n1cc(-c2ccc(F)cc2Cl)nn1 (stereo unspecified)?
**A.** Ratio [2]: 55; IC50 (HeLa): 155 µM; Ratio [3]: 55; Ratio [4]: 26; IC50 (A549): 249 µM; IC50 (SK-N-SH): 342 µM; Ratio [5]: 55; Ratio [6]: 55; IC50 (DU-145): 147 µM; Ratio [7]: 4; MIC [1]: 1.91 µM (≈ 0.779 µg/mL)

**Q.** What does the source list for CC(c1ccc2sc3ccccc3c2c1)n1cc(-c2ccc(Br)cc2F)nn1 (stereo unspecified)?
**A.** IC50 (HeLa): 457 µM; IC50 (A549): 219 µM; IC50 (SK-N-SH): 76 µM; IC50 (DU-145): 222 µM; MIC [1]: 3.45 µM (≈ 1.56 µg/mL)

**Q.** Which IC50 (HeLa) does the source give for CC(c1ccc2sc3ccccc3c2c1)n1cc(-c2cc(F)ccc2F)nn1 (stereo unspecified) here?
**A.** 96 µM

**Q.** And the IC50 (A549)?
**A.** 272 µM

**Q.** What about the IC50 (SK-N-SH) of the same molecule?
**A.** 21 µM

**Q.** And the IC50 (DU-145)?
**A.** 767 µM

**Q.** And the MIC [1]?
**A.** 3.98 µM (≈ 1.56 µg/mL)

**Q.** What does the source list for CC(c1ccc2sc3ccccc3c2c1)n1cc(-c2cc(F)cc(F)c2Cl)nn1 (stereo unspecified)?
**A.** IC50 (HeLa): 116 µM; IC50 (A549): 507 µM; IC50 (SK-N-SH): 46 µM; IC50 (DU-145): 120 µM; MIC [1]: 12.5 µM (≈ 5.32 µg/mL)

**Q.** Which MIC [1] does the source give for CC[C@@H](CO)NCCN[C@@H](CC)CO [ETHAMBUTOL] here?
**A.** 7.6 µM (≈ 1.55 µg/mL)

**Q.** For NNC(=O)c1ccncc1 [ISONIAZID], which MIC [1] is on record?
**A.** 0.37 µM (≈ 0.0507 µg/mL)

**Q.** Which MIC [1] does the source give for NC(=O)c1cnccn1 [PYRAZINAMIDE] here?
**A.** 50.1 µM (≈ 6.17 µg/mL)
